What was measured:
LOUCY = experiment: Cytotoxicity against human Loucy cells assessed as reduction in cell viability after 5 days by CellTiter-Glo assay; conditions: 120 h
[1] = Cytotoxicity against human NALM16 cells assessed as reduction in cell viability after 5 days by CellTiter-Glo assay; conditions: NALM16, 120 h
HepG2 = experiment: Cytotoxicity against human HepG2 cells assessed as reduction in cell viability after 3 days by CellTiter-Glo assay; assay type: cell-based
[2] = Cytotoxicity against human HD-MB03 cells assessed as reduction in cell viability after 5 days by CellTiter-Glo assay; conditions: HD-MB03, 120 h
[3] = target: T1, Bromodomain-containing protein 2 (Homo sapiens, UniProt P25440)
Target sequence in this assay (P25440 whole entry): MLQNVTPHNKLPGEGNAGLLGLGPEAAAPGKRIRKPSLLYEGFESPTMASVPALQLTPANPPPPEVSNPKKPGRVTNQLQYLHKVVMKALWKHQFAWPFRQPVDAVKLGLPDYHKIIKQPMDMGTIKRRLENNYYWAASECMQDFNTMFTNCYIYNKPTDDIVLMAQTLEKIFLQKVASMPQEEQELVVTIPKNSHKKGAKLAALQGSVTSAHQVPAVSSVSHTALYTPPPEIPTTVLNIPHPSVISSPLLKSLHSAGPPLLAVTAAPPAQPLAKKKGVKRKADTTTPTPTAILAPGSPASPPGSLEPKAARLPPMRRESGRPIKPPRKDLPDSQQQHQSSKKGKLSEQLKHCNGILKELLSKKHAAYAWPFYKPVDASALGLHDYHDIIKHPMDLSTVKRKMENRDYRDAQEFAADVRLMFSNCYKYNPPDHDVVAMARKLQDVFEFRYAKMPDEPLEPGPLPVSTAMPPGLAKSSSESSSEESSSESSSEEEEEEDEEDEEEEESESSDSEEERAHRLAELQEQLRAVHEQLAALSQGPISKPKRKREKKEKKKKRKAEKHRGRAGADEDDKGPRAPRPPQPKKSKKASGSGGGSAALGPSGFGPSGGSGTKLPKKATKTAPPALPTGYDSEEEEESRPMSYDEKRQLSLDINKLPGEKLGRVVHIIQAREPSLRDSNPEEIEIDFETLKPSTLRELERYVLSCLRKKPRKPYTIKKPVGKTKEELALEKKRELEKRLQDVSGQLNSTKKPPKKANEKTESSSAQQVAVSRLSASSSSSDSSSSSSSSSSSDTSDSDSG

BJ = experiment: Cytotoxicity against human BJ cells assessed as reduction in cell viability after 3 days by CellTiter-Glo assay; assay type: cell-based
[4] = target: T1, Bromodomain-containing protein 2; experiment: Inhibition of recombinant human BRD2 bromodomain 1 (49 to 170 residues) using biotin labeled peptide substrate preincubated for 15 mins followed by substrate addition measured after 1 hr by TR-FRET assay; assay type: single protein
Target sequence in this assay (P25440 whole entry): as above

[5] = target: T1, Bromodomain-containing protein 2; experiment: Binding affinity to His-tagged BRD2 bromodomain 1 (unknown origin) by SPR assay; assay type: single protein
How it was run: (§1)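 SPR at 15 °C: poly-His BRD2 bromodomain constructs capture-coupled (Ni2+/NTA plus EDC/NHS amine coupling) to ~450–530 RU, with a reference channel. Compounds run as 3-fold series from 2 μM, in duplicate, at 150 μL/min.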
Target sequence in this assay (P25440 whole entry): as above

Homo sapiens [6] = species: Homo sapiens; experiment: Selectivity index, ratio of Kd for His-tagged BRD2 bromodomain 1 (unknown origin) to Kd for His-tagged BRD2 bromodomain 2 (unknown origin); how it was run: as §1
[7] = target: T1, Bromodomain-containing protein 2; experiment: Binding affinity to BRD2 bromodomain 1 (74 to 194 residues) (unknown origin) by ITC
Target sequence in this assay (P25440 whole entry): as above

Homo sapiens [8] = species: Homo sapiens; experiment: Selectivity index, ratio of Kd for BRD2 bromodomain 1 (74 to 194 residues) (unknown origin to Kd for BRD2 bromodomain 2 (348 to 455 residues) (unknown origin)
HEK293 = experiment: Cytotoxicity against HEK293 cells assessed as reduction in cell viability after 3 days by CellTiter-Glo assay; assay type: cell-based, Homo sapiens
[9] = target: T1, Bromodomain-containing protein 2; experiment: Inhibition of BRD2 in human HD-MB03 cells assessed as reduction in c-Myc protein expression after 72 hrs by Hoechst 33342 staining based immunofluorescence assay; assay type: cell-based
How it was run: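 HD-MB03 cells (3000/well, supplemented neurobasal medium) treated 24 h after plating with compound at 2 nM–40 μM final for 72 h. Imaged at 10x; nuclear masks from Hoechst used to quantify MYC per nucleus.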
Target sequence in this assay (P25440 whole entry, looked up): as the sequence (P25440 whole entry) above

[10] = target: T1, Bromodomain-containing protein 2; experiment: Binding affinity to His-tagged BRD2 bromodomain 2 (unknown origin) by SPR assay; how it was run: as §1
Target sequence in this assay (P25440 whole entry): as above

Row | SMILES | EC50 (LOUCY) [µM] | EC50 [1] [µM] | EC50 (HepG2) | EC50 [2] [µM] | IC50 [3] [µM] | EC50 (BJ) | IC50 [4] [µM] | Kd [5] [µM] | Selectivity Index (Homo sapiens [6]) | Kd [7] [µM] | Selectivity Index (Homo sapiens [8]) | EC50 (HEK293) | inhibition [9] | Kd [10] [µM]
1 | CC(=O)N1c2ccc(-c3ccc(C(=O)O)cc3)cc2[C@H](Nc2ccc(Cl)cc2)C[C@@H]1C | 0.7 | 0.31 | Non-Toxic | 0.2 | 0.03 | Non-Toxic | 0.72 | – | – | – | – | – | – | –
2 | CC(=O)N1c2ccc(-c3cccs3)cc2[C@H](NC(=O)OC(C)C)C[C@@H]1C | – | – | – | – | 0.83 | – | 1.77 | 0.066 | 1.1 | 0.0613 | 2.9 | – | – | –
3 | CC(=O)N1c2ccc(-c3ccsc3)cc2[C@H](NC(=O)OC(C)C)C[C@@H]1C | – | – | – | – | 1.08 | – | 5.21 | 0.105 | 1.5 | 0.0717 | 4.2 | – | – | –
4 | COc1cc(OC)c2c(=O)[nH]c(-c3cc(C)c(OCCO)c(C)c3)nc2c1 [APABETALONE] | – | – | Non-Toxic | – | – | Non-Toxic | – | – | – | – | – | Non-Toxic | – | –
5 | CC(=O)N1c2ccc(-c3ccco3)cc2[C@H](NC(=O)OC(C)C)C[C@@H]1C | – | – | Non-Toxic | – | – | Non-Toxic | – | – | – | – | – | Non-Toxic | Dose-dependent effect | –
6 | CC(=O)N1c2ccc(-c3ccoc3)cc2[C@H](NC(=O)OC(C)C)C[C@@H]1C | – | – | – | – | 1.91 | – | 5.8 | 0.245 | 1.7 | – | 0.5 | – | – | 0.148
7 | CCNC(=O)C[C@@H]1N=C(c2ccc(Cl)cc2)c2cc(OC)ccc2-n2c(C)nnc21 [MOLIBRESIB] | – | – | Non-Toxic | – | – | Non-Toxic | – | – | – | – | – | Non-Toxic | – | –
8 | Cc1sc2c(c1C)C(c1ccc(Cl)cc1)=N[C@@H](CC(=O)OC(C)(C)C)c1nnc(C)n1-2 | – | – | Non-Toxic | – | – | Non-Toxic | – | – | – | – | – | Non-Toxic | – | –
9 | CC(=O)N1c2ccc(-c3ccc[nH]3)cc2[C@H](NC(=O)OC(C)C)C[C@@H]1C | – | – | – | – | 1.4 | – | 1.4 | 0.099 | 1.3 | – | 3.7 | – | – | 0.074
10 | CC(=O)N1c2ccc(-c3cc[nH]c3)cc2[C@H](NC(=O)OC(C)C)C[C@@H]1C | – | – | – | – | 0.41 | – | 2.48 | 0.104 | 1.4 | – | 4.6 | – | – | 0.077
